Results from different studies.
Target: Calcium/calmodulin-dependent protein kinase type 1D (CAMK1D, Homo sapiens, UniProt Q8IU85)

SMILES	read-out	mode	method	concentration	endpoint	value
Nc1ncc(-c2nc(N3CCOCC3)nc(N3CCOCC3)n2)c(C(F)F)n1	binding	–	competition with immobilised ligand	10 µM	remaining binding	100%
COc1ncccc1-c1cnn2ccc(N3CCN(C(=O)OC(C)C)CC3)nc12	binding	–	competition with immobilised ligand	1 µM	remaining binding	100%
N#CC1(c2ccccn2)CCN(Cc2cc(C(=O)O)c(=O)n3ccccc23)CC1	cell-free assay	–	competition with immobilised ligand	1 µM	remaining binding	100%
Cn1cc(-c2cc(F)cc(N3CCn4c(cc5c4CCCC5)C3=O)c2CO)cc(Nc2ccc(N3CCN(C4COC4)CC3)cn2)c1=O	enzyme activity	inhibitor	–	0.1 µM	inhibition	15%
CC(C)(C)c1cc(C=C(C#N)C#N)cc(Br)c1O	enzyme activity	inhibitor	–	0.5 µM	remaining activity	111%
Cc1nn(C)cc1-c1nc2c(N3CCN(Cc4ccc(Cl)cc4)CC3)c(Cl)cnc2[nH]1	binding	–	competition with immobilised ligand	1 µM	remaining binding	100%
Cn1cncc1[C@](O)(COc1ccc(C#N)cc1-c1ccc(OC(F)(F)F)cc1)c1ccc(C#N)cc1	cell-free assay	–	competition with immobilised ligand	1 µM	remaining binding	100%
O=c1[nH]c2ccccc2n1C1CCN(Cc2ccc(-c3[nH]c4cc5ncnc5cc4nc3-c3ccccc3)cc2)CC1	cell-free assay	–	–	0.5 µM	remaining signal	107%
